Experiments:
[1] = Displacement of [125I]-Ang-2 from AT1 receptor in rat liver membranes after 1.5 hrs; type: cell membranes, Membrane
[2] = Displacement of [125I]-Ang-2 from AT2 receptor in porcine myometrial membranes after 1.5 hrs; type: cell membranes, Sus scrofa
Summary of the method: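 Membranes were made from porcine uteri (myometrium). AT1 binding was blocked by adding losartan. [125I]Ang II binding ran in 50 mM Tris-HCl pH 7.4 with 100 mM NaCl, 10 mM MgCl2, 1 mM EDTA, 0.025% bacitracin and 0.2% BSA, at 25 °C for 1.5 h. Bound ligand was caught on GF/C filters, washed with cold Tris and gamma-counted. IC50 was the concentration displacing 50% of specific binding. Run in triplicate.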

[3] = target: T1, Type-2 angiotensin II receptor (Homo sapiens, UniProt P50052); test: Binding affinity to AT2 receptor (unknown origin)
T1 sequence (P50052 whole entry): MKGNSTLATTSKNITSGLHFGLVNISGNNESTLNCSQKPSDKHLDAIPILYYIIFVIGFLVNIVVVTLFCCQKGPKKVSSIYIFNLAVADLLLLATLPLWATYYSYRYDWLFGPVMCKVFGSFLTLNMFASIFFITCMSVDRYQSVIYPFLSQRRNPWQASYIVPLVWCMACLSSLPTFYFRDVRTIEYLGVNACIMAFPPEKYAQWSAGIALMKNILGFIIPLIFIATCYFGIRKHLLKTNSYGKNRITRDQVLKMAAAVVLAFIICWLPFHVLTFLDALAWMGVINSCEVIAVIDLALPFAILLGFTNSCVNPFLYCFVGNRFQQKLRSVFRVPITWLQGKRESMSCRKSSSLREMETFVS

[4] = target: T2, Type-1 angiotensin II receptor (Homo sapiens, UniProt P30556); test: Binding affinity to AT1 receptor (unknown origin)
T2 sequence (P30556 whole entry): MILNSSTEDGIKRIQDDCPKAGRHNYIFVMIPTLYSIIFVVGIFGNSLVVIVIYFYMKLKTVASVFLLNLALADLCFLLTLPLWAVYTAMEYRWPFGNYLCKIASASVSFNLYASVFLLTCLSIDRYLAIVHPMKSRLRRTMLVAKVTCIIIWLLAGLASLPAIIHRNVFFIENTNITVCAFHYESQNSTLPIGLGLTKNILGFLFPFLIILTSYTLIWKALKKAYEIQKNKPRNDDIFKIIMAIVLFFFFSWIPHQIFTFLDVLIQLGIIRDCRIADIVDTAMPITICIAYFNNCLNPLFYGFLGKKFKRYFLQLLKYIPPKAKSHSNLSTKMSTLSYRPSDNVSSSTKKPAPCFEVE

Rattus norvegicus [5] = test: Antihypertensive activity in renal spontaneously hypertensive rat model assessed as reduction of diastolic arterial pressure at 20 mg/kg, po measured at 8 hrs by tail-cuff method relative to control; type: functional, Artery
Summary of the method: (§1)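 Spontaneously hypertensive rats were dosed orally with the test agent at 20 mg/kg, with a saline-dosed control group. SAP, DAP, MAP and heart rate were recorded before dosing and at 1, 2, 4, 6 and 8 h after. Change was taken as the post-dose value minus the pre-dose value. Significance was judged against the control at p < 0.1 and p < 0.05.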

Rattus norvegicus [6] = test: Antihypertensive activity in renal spontaneously hypertensive rat model assessed as reduction of diastolic arterial pressure at 20 mg/kg, po measured at 2 hrs by tail-cuff method relative to control; type: functional, Artery; summary of the method: as §1
Rattus norvegicus [7] = test: Antihypertensive activity in renal spontaneously hypertensive rat model assessed as reduction of mean arterial pressure at 20 mg/kg, po measured at 6 hrs by tail-cuff method relative to control; type: functional, Artery; summary of the method: as §1
Rattus norvegicus [8] = test: Antihypertensive activity in renal spontaneously hypertensive rat model assessed as reduction of systolic arterial pressure at 20 mg/kg, po measured at 4 hrs by tail-cuff method relative to control; type: functional, Artery; summary of the method: as §1
Rattus norvegicus [9] = test: Antihypertensive activity in renal spontaneously hypertensive rat model assessed as reduction of mean arterial pressure at 20 mg/kg, po measured at 1 hr by tail-cuff method relative to control; type: functional, Artery; summary of the method: as §1
Rattus norvegicus [10] = test: Toxicity in renal spontaneously hypertensive rat model assessed as reduction of heart rate at 20 mg/kg, po measured at 1 hr by tail-cuff method relative to control; type: organism-based; parameters: dose 20 mg/kg, route oral; settings: in vivo; summary of the method: as §1
Rattus norvegicus [11] = test: Toxicity in renal spontaneously hypertensive rat model assessed as reduction of heart rate at 20 mg/kg, po measured at 6 hrs by tail-cuff method relative to control; type: organism-based; parameters: dose 20 mg/kg, route oral; settings: in vivo; summary of the method: as §1
Rattus norvegicus [12] = test: Antihypertensive activity in renal spontaneously hypertensive rat model assessed as reduction of mean arterial pressure at 20 mg/kg, po measured at 4 hrs by tail-cuff method relative to control; type: functional, Artery; summary of the method: as §1
Rattus norvegicus [13] = test: Toxicity in renal spontaneously hypertensive rat model assessed as reduction of heart rate at 20 mg/kg, po measured at 4 hrs by tail-cuff method relative to control; type: organism-based; parameters: dose 20 mg/kg, route oral; settings: in vivo; summary of the method: as §1
Rattus norvegicus [14] = test: Antihypertensive activity in renal spontaneously hypertensive rat model assessed as reduction of systolic arterial pressure at 20 mg/kg, po measured at 2 hrs by tail-cuff method relative to control; type: functional, Artery; summary of the method: as §1
Rattus norvegicus [15] = test: Antihypertensive activity in renal spontaneously hypertensive rat model assessed as reduction of systolic arterial pressure at 20 mg/kg, po measured at 8 hrs by tail-cuff method relative to control; type: functional, Artery; summary of the method: as §1
Rattus norvegicus [16] = test: Antihypertensive activity in renal spontaneously hypertensive rat model assessed as reduction of diastolic arterial pressure at 20 mg/kg, po measured at 4 hrs by tail-cuff method relative to control; type: functional, Artery; summary of the method: as §1
Rattus norvegicus [17] = test: Toxicity in renal spontaneously hypertensive rat model assessed as reduction of heart rate at 20 mg/kg, po measured at 2 hrs by tail-cuff method relative to control; type: organism-based; parameters: dose 20 mg/kg, route oral; settings: in vivo; summary of the method: as §1
Rattus norvegicus [18] = test: Antihypertensive activity in renal spontaneously hypertensive rat model assessed as reduction of diastolic arterial pressure at 20 mg/kg, po measured at 1 hr by tail-cuff method relative to control; type: functional, Artery; summary of the method: as §1
Rattus norvegicus [19] = test: Antihypertensive activity in renal spontaneously hypertensive rat model assessed as reduction of systolic arterial pressure at 20 mg/kg, po measured at 6 hrs by tail-cuff method relative to control; type: functional, Artery; summary of the method: as §1
Rattus norvegicus [20] = test: Antihypertensive activity in renal spontaneously hypertensive rat model assessed as reduction of systolic arterial pressure at 20 mg/kg, po measured at 1 hr by tail-cuff method relative to control; type: functional, Artery; summary of the method: as §1
Rattus norvegicus [21] = test: Toxicity in renal spontaneously hypertensive rat model assessed as reduction of heart rate at 20 mg/kg, po measured at 8 hrs by tail-cuff method relative to control; type: organism-based; parameters: dose 20 mg/kg, route oral; settings: in vivo; summary of the method: as §1
Rattus norvegicus [22] = test: Antihypertensive activity in renal spontaneously hypertensive rat model assessed as reduction of diastolic arterial pressure at 20 mg/kg, po measured at 6 hrs by tail-cuff method relative to control; type: functional, Artery; summary of the method: as §1
Rattus norvegicus [23] = test: Antihypertensive activity in renal spontaneously hypertensive rat model assessed as reduction of mean arterial pressure at 20 mg/kg, po measured at 2 hrs by tail-cuff method relative to control; type: functional, Artery; summary of the method: as §1
Rattus norvegicus [24] = test: Antihypertensive activity in renal spontaneously hypertensive rat model assessed as reduction of mean arterial pressure at 20 mg/kg, po measured at 8 hrs by tail-cuff method relative to control; type: functional, Artery; summary of the method: as §1

SMILES | IC50 [1] [µM] | IC50 [2] [µM] | further results
CCN(CC)Cc1ccc(S(=O)(=O)NC(=O)OCc2ccccc2)c(-c2ccc(Cn3cncn3)cc2)c1 | > 10 | > 10 | –
CCCCOC(=O)NS(=O)(=O)c1ccc(CC(C)C)cc1-c1ccc(N)cc1 | > 10 | > 10 | –
CCCCOC(=O)NS(=O)(=O)c1ccc(CC(C)C)cc1-c1ccc(NC)cc1 | > 10 | > 10 | –
CCCCOC(=O)NS(=O)(=O)c1ccc(CC(C)C)cc1-c1ccc(NCC)cc1 | > 10 | > 10 | –
CCCCOC(=O)NS(=O)(=O)c1ccc(CC(C)C)cc1-c1ccc(NCCC)cc1 | > 10 | > 10 | –
CCCCc1nn(C)c(=O)n1Cc1ccc(-n2cccc2-c2nnn[nH]2)cc1 | – | – | IC50 [3]: > 10 µM; IC50 [4]: 0.0025 µM
CCCCOC(=O)NS(=O)(=O)c1sc(CC(C)C)cc1-c1ccc(Cn2ccnc2)cc1 [BULOXIBUTID] | > 10 | 0.0004 | –

More lines, main results first:

IC50 [1] [µM] | IC50 [2] [µM] | SMILES | further results
> 10 | 0.106 | CCCCC(=O)NS(=O)(=O)c1ccc(C)cc1-c1ccc(Cn2cncn2)cc1 | –
> 10 | 0.064 | CCOC(=O)NS(=O)(=O)c1ccc(C)cc1-c1ccc(Cn2cncn2)cc1 | –
> 10 | 0.289 | Cc1ccc(S(=O)(=O)NC(=O)OC(C)(C)C)c(-c2ccc(Cn3cncn3)cc2)c1 | –
> 10 | 0.016 | CCCCOC(=O)NS(=O)(=O)c1ccc(C)cc1-c1ccc(Cn2cncn2)cc1 | –
> 10 | > 10 | Cc1ccc(S(=O)(=O)NC(=O)OCc2ccccc2)c(-c2ccc(Cn3cncn3)cc2)c1 | –
> 10 | 0.117 | CCOC(=O)NS(=O)(=O)c1ccc(CN(CC)CC)cc1-c1ccc(Cn2cncn2)cc1 | –
> 10 | 0.01 | CCCCOC(=O)NS(=O)(=O)c1ccc(CN(CC)CC)cc1-c1ccc(Cn2cncn2)cc1 | –
0.085 | > 10 | CCCCc1nc(Cl)c(CO)n1Cc1ccc(-c2ccccc2-c2nnn[nH]2)cc1 [LOSARTAN] | Activity (Rattus norvegicus [5]): -13.09 mmHg; Activity (Rattus norvegicus [6]): -8.96 mmHg; Activity (Rattus norvegicus [7]): -19.12 mmHg; Activity (Rattus norvegicus [8]): -15.55 mmHg; Activity (Rattus norvegicus [9]): -3.05 mmHg; Activity (Rattus norvegicus [10]): -2 bpm; Activity (Rattus norvegicus [11]): -14.05 bpm; Activity (Rattus norvegicus [12]): -15.13 mmHg; Activity (Rattus norvegicus [13]): -10.57 bpm; Activity (Rattus norvegicus [14]): -5.21 mmHg; Activity (Rattus norvegicus [15]): -14.02 mmHg; Activity (Rattus norvegicus [16]): -14.25 mmHg; Activity (Rattus norvegicus [17]): -7.1 bpm; Activity (Rattus norvegicus [18]): -7.76 mmHg; Activity (Rattus norvegicus [19]): -20.23 mmHg; Activity (Rattus norvegicus [20]): -2.8 mmHg; Activity (Rattus norvegicus [21]): -13.2 bpm; Activity (Rattus norvegicus [22]): -17.58 mmHg; Activity (Rattus norvegicus [23]): -7.33 mmHg; Activity (Rattus norvegicus [24]): -14.55 mmHg

— ChEMBL document CHEMBL3091458, “Design, synthesis, and biological evaluation of 1,2,4-triazole bearing 5-substituted biphenyl-2-sulfonamide derivatives as potential antihypertensive candidates” (Bioorg Med Chem, 2013)
